The species named for one assay is Homo sapiens. Description: Selectivity ratio of IC50 for human COX1 to IC50 for human COX2. The essentials:
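Ratio of the COX-1 IC50 to the COX-2 IC50. Both IC50s are for inhibition of PGE2 production by COS cells stably expressing human COX-1 or human COX-2, after stimulation with arachidonic acid.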

The target in assay [1] is T1, Prostaglandin G/H synthase 2 (Homo sapiens, UniProt P35354).
T1 sequence (P35354 whole entry): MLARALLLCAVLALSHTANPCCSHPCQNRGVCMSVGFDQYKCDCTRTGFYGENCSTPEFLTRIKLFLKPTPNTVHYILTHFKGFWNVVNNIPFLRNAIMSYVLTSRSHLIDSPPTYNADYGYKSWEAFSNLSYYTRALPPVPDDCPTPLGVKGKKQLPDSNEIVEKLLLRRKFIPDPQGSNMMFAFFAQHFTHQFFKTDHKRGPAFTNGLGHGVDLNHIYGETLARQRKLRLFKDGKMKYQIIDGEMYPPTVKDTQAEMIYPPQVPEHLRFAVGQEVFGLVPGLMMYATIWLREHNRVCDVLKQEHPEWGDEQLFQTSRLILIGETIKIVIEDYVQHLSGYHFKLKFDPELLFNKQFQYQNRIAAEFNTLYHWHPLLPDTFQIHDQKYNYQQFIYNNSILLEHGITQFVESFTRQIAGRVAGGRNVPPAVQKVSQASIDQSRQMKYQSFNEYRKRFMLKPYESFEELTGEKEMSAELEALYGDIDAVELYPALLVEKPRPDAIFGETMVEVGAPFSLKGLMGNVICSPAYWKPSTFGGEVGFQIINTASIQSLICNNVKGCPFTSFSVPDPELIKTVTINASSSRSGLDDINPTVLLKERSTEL
Description: Inhibition of human COX2 expressed in african green monkey COS cells assessed as inhibition of arachidonic acid-stimulated PGE2 production by enzyme immunoassay. Type of assay: cell-based.

For assay [2], the target named is T2, Prostaglandin G/H synthase 1 (Homo sapiens, UniProt P23219). Put plainly: Inhibition of human COX1 expressed in african green monkey COS cells assessed as inhibition of arachidonic acid-stimulated PGE2 production by enzyme immunoassay. Type of assay: cell-based.
The next assay is filed under the species Rattus norvegicus. Description: Antiinflammatory activity in Freund's complete adjuvant-induced rat inflammatory pain model assessed as change in weight bearing ability on inflamed paw pretreated 1 hr before and measured 6 hrs after FCA challenge. The assay is classed as functional.
Assay [3] concerns the target T2, Prostaglandin G/H synthase 1. Put plainly: Inhibition of human COX1 expressed in african green monkey COS cells assessed as inhibition of arachidonic acid-stimulated PGE2 production upto 100 uM by enzyme immunoassay. The assay is classed as cell-based. The essentials: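 COS cells stably expressing human COX-1 were stimulated with arachidonic acid, and PGE2 production was measured. IC50 was taken as the concentration inhibiting PGE2 output.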

Calls of active or inactive are those of the source. The calls are words filed in the database; no cut-off is given here.

These results are taken from ChEMBL document CHEMBL1153637, “Identification and optimisation of a novel series of pyrimidine based cyclooxygenase-2 (COX-2) inhibitors. Utilisation of a biotransformation approach” (Bioorg Med Chem Lett, 2009).

T2 sequence (P23219 whole entry): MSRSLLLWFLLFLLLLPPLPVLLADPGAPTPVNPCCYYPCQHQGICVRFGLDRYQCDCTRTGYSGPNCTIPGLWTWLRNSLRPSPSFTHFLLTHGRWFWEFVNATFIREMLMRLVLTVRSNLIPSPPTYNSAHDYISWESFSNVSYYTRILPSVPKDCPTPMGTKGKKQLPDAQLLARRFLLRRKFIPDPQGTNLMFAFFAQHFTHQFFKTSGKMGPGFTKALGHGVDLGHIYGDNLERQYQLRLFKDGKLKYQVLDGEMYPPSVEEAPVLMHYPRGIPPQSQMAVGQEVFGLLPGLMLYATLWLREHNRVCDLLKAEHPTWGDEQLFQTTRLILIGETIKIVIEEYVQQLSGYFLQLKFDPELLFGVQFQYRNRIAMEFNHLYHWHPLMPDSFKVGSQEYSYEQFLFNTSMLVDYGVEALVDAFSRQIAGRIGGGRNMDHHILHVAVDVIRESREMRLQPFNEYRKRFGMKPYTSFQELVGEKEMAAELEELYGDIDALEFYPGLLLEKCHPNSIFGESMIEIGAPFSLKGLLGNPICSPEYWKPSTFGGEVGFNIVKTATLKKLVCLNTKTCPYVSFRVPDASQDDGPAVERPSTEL

With `CN(c1ccccc1)c1ncc(-c2ccc(S(C)(=O)=O)cc2)c(-c2ccc(F)cc2)n1`, in the assay filed under Homo sapiens, the Ratio IC50 is 51. Besides, the figures for the IC50 in assay [1] and in assay [2] were 0.085 µM and 4.34 µM, respectively.

Consider `CS(=O)(=O)c1ccc(-c2cnc(Cc3ccc(F)cc3)nc2-c2ccc(F)cc2)cc1`, for which, in the assay listed under Homo sapiens, the Ratio IC50 was above 361. Also, the IC50 was 0.277 µM in assay [1] and above 100 µM in assay [2].

Consider `Cn1cccc1Cc1ncc(-c2ccc(S(C)(=O)=O)cc2)c(-c2ccc(F)cc2)n1`, for which the Ratio IC50 in the assay listed under Homo sapiens stood at 284. Moreover, the IC50 in assay [1] stood at 0.023 µM; in assay [2] it was 6.54 µM.

As for `CS(=O)(=O)c1ccc(-c2cnc(Cc3ccccc3)nc2-c2ccc(F)cc2)cc1`, the Ratio IC50 in the assay filed under Homo sapiens was above 326. Also, the figures for the IC50 in assay [1] and in assay [2] were 0.104 µM and above 34 µM, respectively.

Turning to `CS(=O)(=O)c1ccc(-c2cnc(CC3CCCCC3)nc2-c2ccc(F)cc2)cc1`, the Ratio IC50 in the assay filed under Homo sapiens stood at 247. The IC50 in assay [1] came to 0.012 µM; in assay [2], 2.97 µM.

For `CS(=O)(=O)c1ccc(-c2cnc(Nc3ccccc3)nc2-c2ccc(F)cc2)cc1`, the Ratio IC50 in the assay listed under Homo sapiens was above 1780. Moreover, the values for the IC50 in assay [1] and in assay [2] were 0.056 µM and above 100 µM, respectively.

For the compound `CS(=O)(=O)c1ccc(-c2cnc(CCc3ccccc3)nc2-c2ccc(F)cc2)cc1`, the Ratio IC50 in the assay filed under Homo sapiens stood at 5.6. Moreover, the IC50 came to 5.26 µM in assay [1] and 29.4 µM in assay [2].

On to `CS(=O)(=O)c1ccc(-c2cnc(Cc3ccccn3)nc2-c2ccc(F)cc2)cc1`, for which, in the assay listed under Homo sapiens, the Ratio IC50 is above 16. The IC50 was 6.32 µM in assay [1] and above 100 µM in assay [2].

Turning to `CS(=O)(=O)c1ccc(-c2cnc(Cc3ccc(F)cc3F)nc2-c2ccc(F)cc2)cc1`, in the assay filed under Homo sapiens, the Ratio IC50 was above 457. Moreover, the IC50 in assay [1] is 0.114 µM; in assay [2], above 52.1 µM.

With `CC(C)c1ncc(-c2ccc(S(C)(=O)=O)cc2)c(-c2ccc(F)cc2)n1`, in the assay filed under Homo sapiens, the Ratio IC50 stood at 8.8. Also, the IC50 in assay [1] was determined as 1.14 µM; in assay [2], 10 µM.

For `CS(=O)(=O)c1ccc(-c2cnc(Oc3ccccc3)nc2-c2ccc(F)cc2)cc1`, the IC50 was above 4.64 µM in assay [1] and above 100 µM in assay [2].

For the compound `CS(=O)(=O)c1ccc(-c2cnc(Cc3ccccc3O)nc2-c2ccc(F)cc2)cc1`, in assay [1], the IC50 stood at 0.043 µM.

As for `CS(=O)(=O)c1ccc(-c2cnc(Cc3ccccc3)[n+]([O-])c2-c2ccc(F)cc2)cc1`, the IC50 in assay [1] was determined as 0.717 µM.

Turning to `CS(=O)(=O)c1ccc(-c2cnc(C(O)c3ccccc3)nc2-c2ccc(F)cc2)cc1` (configuration not stated), in the assay listed under Rattus norvegicus, the ED50 is 1.6 mg/kg. Also, the result in assay [3] was inactive. In addition, in assay [1], the IC50 came out at 0.057 µM.

`CS(=O)(=O)c1ccc(-c2cnc(Sc3ccccc3)nc2-c2ccc(F)cc2)cc1`: the IC50 in assay [1] is above 7.2 µM; in assay [2] it was above 100 µM.

Turning to `CS(=O)(=O)c1ccc(-c2cnc(NCc3ccccc3)nc2-c2ccc(F)cc2)cc1`, the Ratio IC50 in the assay listed under Homo sapiens is above 145. Further, the IC50 was 0.686 µM in assay [1] and above 100 µM in assay [2].

What is called IC50 is the concentration needed to halve the response being measured. What is called ED50 is the midpoint of the dose-response relation.
